Experimental data from ChEMBL document CHEMBL1139453, “Potent inhibitors of the Plasmodium falciparum enzymes plasmepsin I and II devoid of cathepsin D inhibitory activity” (J Med Chem, 2004).

Assays:
Cathepsin D [1] = biological target: T1, Cathepsin D (Homo sapiens, UniProt P07339); assay: Inhibitory activity against human cathepsin D
How it was run: (§1)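 Human liver Cat D, 50 ng/mL pro-form, activated 20 min at 37 °C in 100 mM sodium acetate pH 4.5, 10% glycerol, 0.01% Tween 20. Inhibitor (tested up to 2000 nM, final DMSO 1%) added before 3 μM DABCYL-Glu-Arg-Nle-Phe-Leu-Ser-Phe-Pro-EDANS. Fluorescence rise followed 10 min. IC50 from Langmuir fit assuming competitive inhibition; Ki = IC50/(1+[S]/Km).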

Plasmodium falciparum [2] = assay: In vitro percent inhibition of Plasmodium falciparum 3D7 in human erythrocyte at 5 uM; assay type: functional
How it was run: (§2)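 Synchronous P. falciparum 3D7 early trophozoites (~1% haematocrit, 1% parasitaemia) in human erythrocytes, labelled with [3H]hypoxanthine 10 μCi mL⁻¹; compound added (1–5 μM final, DMSO up to 1% v/v), 30 h at 37 °C in gassed boxes to schizont stage. Filter-harvested, β-counted; radioactivity relative to DMSO-only wells; four independent experiments per concentration.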

Plasmepsin I = Plasmepsin I (Plasmodium falciparum, UniProt P39898); assay: Inhibitory activity against protease plasmepsin-1 (Plm I) of Plasmodium falciparum
Sequence of Plasmepsin I (P39898 whole entry): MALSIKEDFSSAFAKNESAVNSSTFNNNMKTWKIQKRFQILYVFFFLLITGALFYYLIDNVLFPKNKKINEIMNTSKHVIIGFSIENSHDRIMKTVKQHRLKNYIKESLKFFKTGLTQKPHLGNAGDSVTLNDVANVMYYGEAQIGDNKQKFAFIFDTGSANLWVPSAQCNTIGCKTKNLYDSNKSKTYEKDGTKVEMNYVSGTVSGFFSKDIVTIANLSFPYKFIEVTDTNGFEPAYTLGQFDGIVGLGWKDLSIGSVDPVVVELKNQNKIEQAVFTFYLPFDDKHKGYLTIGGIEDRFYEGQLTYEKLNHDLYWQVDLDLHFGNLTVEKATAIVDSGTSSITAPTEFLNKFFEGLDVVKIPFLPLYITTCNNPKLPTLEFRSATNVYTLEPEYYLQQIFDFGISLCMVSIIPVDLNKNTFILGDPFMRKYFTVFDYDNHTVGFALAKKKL
How it was run: (§3)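 Plm II: 3 nM pro-enzyme, pro-sequence cleaved by 40 min room-temperature preincubation; Plm I amount matched to similar activity. Buffer 100 mM sodium acetate pH 4.5, 10% glycerol, 0.01% Tween 20. Inhibitor (up to 1500 nM Plm I, 2500 nM Plm II; 1% DMSO final), then 3 μM FRET substrate; fluorescence over 10 min. Competitive Langmuir IC50 converted to Ki via Michaelis–Menten Km.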

Plasmepsin II = Plasmepsin II (Plasmodium falciparum, UniProt P46925); assay: Inhibitory activity against protease plasmepsin-2 (Plm II) of Plasmodium falciparum; how it was run: as §3
Sequence of Plasmepsin II (P46925 whole entry): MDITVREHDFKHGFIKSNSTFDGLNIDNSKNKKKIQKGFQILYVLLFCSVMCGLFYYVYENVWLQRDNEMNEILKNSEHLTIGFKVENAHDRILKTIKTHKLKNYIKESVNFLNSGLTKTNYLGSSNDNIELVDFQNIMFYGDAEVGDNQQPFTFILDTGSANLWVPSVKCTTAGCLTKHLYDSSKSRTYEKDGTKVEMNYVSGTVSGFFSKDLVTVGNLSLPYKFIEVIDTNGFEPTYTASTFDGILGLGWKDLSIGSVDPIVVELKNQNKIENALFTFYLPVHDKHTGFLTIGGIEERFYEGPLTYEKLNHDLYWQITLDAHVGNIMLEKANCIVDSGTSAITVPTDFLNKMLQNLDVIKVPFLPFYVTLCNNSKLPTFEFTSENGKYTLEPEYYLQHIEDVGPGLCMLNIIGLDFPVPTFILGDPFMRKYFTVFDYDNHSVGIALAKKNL

Cathepsin D [3] = biological target: T1, Cathepsin D; assay: Inhibitory activity against human Cathepsin D; Range; how it was run: as §1
Plasmodium falciparum [4] = assay: Percent inhibition for Plasmodium falciparum at 5 uM; assay type: functional; how it was run: as §2

T1 sequence (P07339 65-162 limits assumed): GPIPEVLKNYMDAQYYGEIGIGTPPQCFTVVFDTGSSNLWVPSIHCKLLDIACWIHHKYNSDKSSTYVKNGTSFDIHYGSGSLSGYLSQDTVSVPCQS
T1 sequence (P07339 169-412 limits assumed): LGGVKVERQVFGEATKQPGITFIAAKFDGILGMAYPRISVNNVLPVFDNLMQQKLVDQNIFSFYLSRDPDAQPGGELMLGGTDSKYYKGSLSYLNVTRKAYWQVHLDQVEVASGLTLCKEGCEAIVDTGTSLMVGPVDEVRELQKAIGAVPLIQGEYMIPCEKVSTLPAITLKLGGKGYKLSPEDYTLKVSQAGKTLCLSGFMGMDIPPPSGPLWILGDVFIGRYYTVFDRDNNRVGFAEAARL

SMILES	Ki (Cathepsin D [1])	inhibition at 5 µM (Plasmodium falciparum [2])	Ki (Plasmepsin I)	Ki (Plasmepsin II)	Ki (Cathepsin D [3])	inhibition at 5 µM (Plasmodium falciparum [4])
COC(=O)/C=C/C=C/CO[C@@H](C(=O)N[C@H]1c2ccccc2C[C@H]1O)[C@H](O)[C@@H](O)[C@@H](OC/C=C/C=C/C(=O)OC)C(=O)N[C@H]1c2ccccc2C[C@H]1O	> 2000 nM	51%	3.7 nM	8.9 nM		
Cc1ccc(/C=C/CO[C@@H](C(=O)N[C@H]2c3ccccc3C[C@H]2O)[C@H](O)[C@@H](O)[C@@H](OC/C=C/c2ccc(C)cc2)C(=O)N[C@H]2c3ccccc3C[C@H]2O)cc1	> 2000 nM		5.8 nM	129 nM		
COc1ncc(/C=C/CO[C@@H](C(=O)N[C@H]2c3ccccc3C[C@H]2O)[C@H](O)[C@@H](O)[C@@H](OC/C=C/c2cnc(OC)nc2OC)C(=O)N[C@H]2c3ccccc3C[C@H]2O)c(OC)n1	> 2000 nM	2%	8.4 nM	13 nM		
C=CCO[C@@H](C(=O)N[C@H](C(=O)NC)C(C)C)[C@H](O)[C@@H](O)[C@@H](OCC=C)C(=O)N[C@H](C(=O)NC)C(C)C				4100 nM		
O=C(N[C@H]1c2ccccc2C[C@H]1O)[C@H](OC/C=C/c1ccsc1)[C@H](O)[C@@H](O)[C@@H](OC/C=C/c1ccsc1)C(=O)N[C@H]1c2ccccc2C[C@H]1O	> 2000 nM		1.3 nM	15 nM		
Cc1noc(C)c1/C=C/CO[C@@H](C(=O)N[C@H]1c2ccccc2C[C@H]1O)[C@H](O)[C@@H](O)[C@@H](OC/C=C/c1c(C)noc1C)C(=O)N[C@H]1c2ccccc2C[C@H]1O	> 2000 nM		23 nM	181 nM		
O=C(N[C@H]1c2ccccc2C[C@H]1O)[C@H](OCc1ccccc1)[C@H](O)[C@@H](O)[C@@H](OCc1ccccc1)C(=O)N[C@H]1c2ccccc2C[C@H]1O	> 2000 nM		25 nM	85 nM		
C[Si](C)(C)C#C/C=C/CO[C@@H](C(=O)N[C@H]1c2ccccc2C[C@H]1O)[C@H](O)[C@@H](O)[C@@H](OC/C=C/C#C[Si](C)(C)C)C(=O)N[C@H]1c2ccccc2C[C@H]1O	> 2000 nM		37 nM	130 nM		
CC(=O)c1ccc(/C=C/CO[C@@H](C(=O)N[C@H]2c3ccccc3C[C@H]2O)[C@H](O)[C@@H](O)[C@@H](OC/C=C/c2ccc(C(C)=O)cc2)C(=O)N[C@H]2c3ccccc3C[C@H]2O)cc1	> 2000 nM	78%	0.8 nM	6 nM		
CNC(=O)[C@@H](NC(=O)[C@H](OCc1ccccc1)[C@H](O)[C@@H](O)[C@@H](OCc1ccccc1)C(=O)N[C@H](C(=O)NC)C(C)C)C(C)C				3800 nM		
O=C(N[C@H]1c2ccccc2C[C@H]1O)[C@H](OC/C=C/c1ccccc1)[C@H](O)[C@@H](O)[C@@H](OC/C=C/c1ccccc1)C(=O)N[C@H]1c2ccccc2C[C@H]1O	> 2000 nM		1.4 nM	29 nM		
O=C(N[C@H]1c2ccccc2C[C@H]1O)[C@H](OC/C=C/c1ccc2c(c1)OCO2)[C@H](O)[C@@H](O)[C@@H](OC/C=C/c1ccc2c(c1)OCO2)C(=O)N[C@H]1c2ccccc2C[C@H]1O	> 2000 nM	61%	0.5 nM	14 nM		
O=C(N[C@H]1c2ccccc2C[C@H]1O)[C@H](OC/C=C/c1ccc(F)cc1)[C@H](O)[C@@H](O)[C@@H](OC/C=C/c1ccc(F)cc1)C(=O)N[C@H]1c2ccccc2C[C@H]1O	> 2000 nM		2.5 nM	59 nM		
O=C(N[C@H]1c2ccccc2C[C@H]1O)[C@H](OC/C=C/C=C/c1ccccc1)[C@H](O)[C@@H](O)[C@@H](OC/C=C/C=C/c1ccccc1)C(=O)N[C@H]1c2ccccc2C[C@H]1O	> 2000 nM		4.4 nM	15 nM		
C=CCO[C@@H](CN[C@H]1c2ccccc2C[C@H]1O)[C@H](O)[C@@H](O)[C@@H](OCC=C)C(=O)N[C@H]1c2ccccc2C[C@H]1O		50%	> 1500 nM	> 2500 nM	> 2000 nM	
O=C(N[C@H]1c2ccccc2C[C@H]1O)[C@H](OC/C=C/C#Cc1ccccc1)[C@H](O)[C@@H](O)[C@@H](OC/C=C/C#Cc1ccccc1)C(=O)N[C@H]1c2ccccc2C[C@H]1O	> 2000 nM		7.2 nM	41 nM		
CC(C)[C@H](NC(=O)CCc1c[nH]c2ccccc12)C(=O)N[C@@H](Cc1ccccc1)[C@@H](O)CN[C@@H](Cc1ccc(-c2ccccc2)cc1)C(N)=O	30 nM		2.6 nM	11 nM		56%
C#C/C=C/CO[C@@H](C(=O)N[C@H]1c2ccccc2C[C@H]1O)[C@H](O)[C@@H](O)[C@@H](OC/C=C/C#C)C(=O)N[C@H]1c2ccccc2C[C@H]1O	> 2000 nM		32 nM	37 nM		
O=C(N[C@H]1c2ccccc2C[C@H]1O)[C@H](OC/C=C/Br)[C@H](O)[C@@H](O)[C@@H](OC/C=C/Br)C(=O)N[C@H]1c2ccccc2C[C@H]1O	> 2000 nM		27 nM	47 nM		
C=CCO[C@@H](C(=O)N[C@H]1c2ccccc2C[C@H]1O)[C@H](O)[C@@H](O)[C@@H](OCC=C)C(=O)N[C@H]1c2ccccc2C[C@H]1O	> 2000 nM	0%	163 nM	96 nM		
